Measurements published in ChEMBL document CHEMBL4680079, “Discovery of a Quinoline-4-carboxamide Derivative with a Novel Mechanism of Action, Multistage Antimalarial Activity, and Potent in Vivo Efficacy” (J Med Chem, 2016).
Converted amounts (≈) assume the structure as drawn.

Experiments:
[1] = system: MRC5; assay: Antiproliferative activity against human MRC5 cells assessed as reduction in cell viability after 68 hrs by resazurin dye based fluorescence assay; settings: MRC5, 68 h
In short: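 MRC-5 fibroblasts plated overnight as monolayers, exposed to compound pre-diluted in MEM for 68 h. Resazurin then added (final 50 μM) for 3 h, fluorescence read at ex 528/em 590 nm. Signal converted to % inhibition against high- and no-inhibition controls. Plates accepted at Z' > 0.5.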

[2] = Hepatic extraction in rat during hepatic portal vein study; type: ADME; settings: read-out: ERH
[3] = AUC in NMRI mouse at 10 mg/kg, po administered as gavage by UPLC-MS/MS analysis; type: ADME, organism-based; set-up: dose 10 mg/kg; settings: in vivo
In short: (§1)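 Female NMRI mice (n=3) dosed by oral gavage as a solution at 10 mg free base/kg (10 mL/kg; vehicle 5 or 10% DMSO, 40% PEG400). Blood levels measured by UPLC-MS/MS. Parameters derived from the blood concentration-time curve.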

[4] = system: Plasmodium berghei; assay: Antiplasmodial activity against Plasmodium berghei ANKA infected in NMRI mouse assessed as reduction in parasitemia at 10 mg/kg, po QD for 4 days; type: functional; set-up: scale not given: the % may be the effect or the level left; settings: time 4 day
In short: (§2)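 Female NMRI mice (n=3 per group, randomized, not blinded) infected with GFP-transfected P. berghei ANKA. Oral dosing once daily for 4 days in 10% DMSO/40% PEG400/50% water or HPMC suspension vehicle. Parasitaemia measured by flow cytometry on blood collected 96 h after infection. Mice watched for toxicity over 4 h post-dose each day.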

[5] = Permeability of the compound at 10 uM incubated for 5 hrs by UPLC-MS/MS analysis based PAMPA method; type: ADME; settings: read-out: permeability
In short: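 PAMPA run on a lipid-oil-lipid tri-layer filter at pH 7.4. Compound at 10 μM in PBS (DMSO ≤5%) in donor wells, PBS in acceptor wells, kept 5 h at room temperature. Both compartments quantified by UPLC-MS/MS. Data accepted only when recovery exceeded 70%.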

[6] = system: Plasmodium falciparum; assay: Antiplasmodial activity against drug resistant Plasmodium falciparum V1/S by [3H]hypoxanthine incorporation assay; type: functional, organism-based
In short: (§3)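 Strains (K1, W2, 7G8, TM90C2A, D6, V1/S resistant; NF54 sensitive) cultured by the Trager and Jensen method; EC50 determined in vitro from [3H]hypoxanthine incorporation.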

[7] = system: Plasmodium falciparum; assay: Antiplasmodial activity against chloroquine-sensitive Plasmodium falciparum 3D7 infected in human red blood cells assessed as growth inhibition by SYBR Green fluorescence assay; type: functional, organism-based, RBC; settings: 3D7, Erythrocyte
In short: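 P. falciparum 3D7 grown in 5% human red cells in RPMI 1640 (pH 7.3) with 0.5% Albumax II, hypoxanthine and gentamicin at 37°C under 1% O₂/3% CO₂. Growth measured by SYBR green fluorescence (ex 485/em 528 nm), with mefloquine as assay control. EC50 calculated.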

[8] = Protein binding in CD1 mouse plasma measured after 5 hr by UPLC-MS/MS analysis based equilibrium dialysis method; type: ADME, cell-free; settings: mouse, 5 h
In short: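 Equilibrium dialysis of female CD1 mouse plasma spiked at 10 μg/mL (12-14 kDa membrane) against isotonic buffer for 5 h at ~37°C with shaking. Unbound fraction taken as the buffer/plasma peak-area ratio by UPLC-MS/MS. n=6 replicates, run in triplicate.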

[9] = Clearance in NMRI mouse blood at 3 mg/kg, iv administered as bolus dose by UPLC-MS/MS analysis; type: ADME, organism-based
In short: (§4)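 Intravenous bolus solution, 3 mg free base/kg (5 mL/kg; 10% DMSO, 90% saline), given to female NMRI mice (n=3). Compound level in blood determined by UPLC-MS/MS. PK parameters derived from the blood concentration-time curve.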

[10] = system: Plasmodium berghei; assay: Antiplasmodial activity against Plasmodium berghei ANKA infected in NMRI mouse assessed as survival days at 30 mg/kg, po QD for 4 days; type: functional; settings: time 4 day
[11] = Half-life in NMRI mouse at 3 mg/kg, iv administered as bolus dose by UPLC-MS/MS analysis; type: ADME, organism-based; settings: in vivo; in short: as §4
[12] = system: Plasmodium falciparum; assay: Antiplasmodial activity against drug resistant Plasmodium falciparum K1 by [3H]hypoxanthine incorporation assay; type: functional, organism-based; in short: as §3
[13] = system: Plasmodium berghei; assay: Antiplasmodial activity against Plasmodium berghei ANKA infected in NMRI mouse assessed as reduction in parasitemia at 1 mg/kg, po QD for 4 days; type: functional; set-up: scale not given: the % may be the effect or the level left; settings: time 4 day; in short: as §2
[14] = Cmax in NMRI mouse at 10 mg/kg, po administered as gavage by UPLC-MS/MS analysis; type: ADME, organism-based; set-up: route oral, dose 10 mg/kg; settings: in vivo; in short: as §1
[15] = system: Plasmodium falciparum; assay: Antiplasmodial activity against drug resistant Plasmodium falciparum D6 by [3H]hypoxanthine incorporation assay; type: functional, organism-based; in short: as §3
[16] = Intrinsic clearance in Sprague-Dawley rat liver microsomes at 0.5 uM in presence of NADPH incubated upto 30 mins by UPLC-MS/MS analysis; type: ADME, Microsome; settings: 0.5 h
In short: (§5)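 Compound at 0.5 μM incubated with female CD1 mouse, male Sprague-Dawley rat or pooled human liver microsomes (0.5 mg/mL, 50 mM potassium phosphate, pH 7.4). Reaction started with excess NADPH. Samples taken at 0-30 min, quenched in acetonitrile, analysed by UPLC-MS/MS. Verapamil used as control, single time course.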

[17] = system: Plasmodium yoelii; assay: Antiplasmodial activity against Plasmodium yoelli liver stage forms; type: functional, organism-based
[18] = system: Plasmodium falciparum; assay: Antiplasmodial activity against drug resistant Plasmodium falciparum W2 by [3H]hypoxanthine incorporation assay; type: functional, organism-based; in short: as §3
[19] = system: Plasmodium berghei; assay: Antiplasmodial activity against Plasmodium berghei ANKA infected in NMRI mouse assessed as survival days at 3 mg/kg, po QD for 4 days; type: functional; settings: time 4 day
[20] = Intrinsic clearance in rat hepatocytes; type: ADME, cell-based, Hepatocyte
[21] = Kinetic aqueous solubility of the compound by laser nephelometry; type: physicochemical; settings: read-out: Kinetic_solubility
In short: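 Kinetic solubility measured by laser nephelometry. DMSO serial dilutions diluted into water to give final 100–5 μg/mL at 1.0% DMSO. Read immediately, in triplicate aliquots.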

[22] = target: Voltage-gated inwardly rectifying potassium channel KCNH2 (Homo sapiens, UniProt Q12809); assay: Inhibition of human ERG by IonWorks patch-clamp electrophysiology method
In short: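 hERG K⁺ channel inhibition measured by IonWorks patch-clamp electrophysiology. Eight-point concentration-response curves made from 3-fold serial dilutions down from the maximum final assay concentration. Each curve generated on 2 occasions.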

[23] = system: Plasmodium berghei; assay: Antiplasmodial activity against Plasmodium berghei ANKA infected in NMRI mouse assessed as survival days at 1 mg/kg, po QD for 4 days; type: functional; settings: time 4 day
[24] = system: Plasmodium falciparum; assay: Antiplasmodial activity against late stage (IV/V) Plasmodium falciparum NF54 gametocytes transfected with GFP-LUC assessed as growth inhibition incubated for 72 hrs by mitotracker Red-CMXROS dye based fluorescence microscopic analysis; type: functional, organism-based; settings: NF54, 72 h
In short: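 NF54 pfs16-LUC-GFP stage IV–V gametocytes (10% parasitaemia, 0.1% haematocrit) exposed to compound in 0.4% DMSO, three concentrations per log, for 72 h at 37°C under 5% CO2/5% O2/90% N2. MitoTracker Red CM-H2Xros then added for 16 h and viable gametocytes counted by imaging.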

[25] = system: Plasmodium berghei; assay: Antiplasmodial activity against Plasmodium berghei ookinete form assessed as growth inhibition incubated for 22 hrs by GFP-based fluorescence microscopic analysis; type: functional, organism-based
[26] = Intrinsic clearance in human liver microsomes at 0.5 uM in presence of NADPH incubated upto 30 mins by UPLC-MS/MS analysis; type: ADME, Microsome; settings: 0.5 h; in short: as §5
[27] = Tmax in NMRI mouse at 10 mg/kg, po administered as gavage by UPLC-MS/MS analysis; type: ADME, organism-based; settings: in vivo; in short: as §1
[28] = Volume of distribution at steady state in NMRI mouse at 3 mg/kg, iv administered as bolus dose by UPLC-MS/MS analysis; type: ADME, organism-based; settings: in vivo, read-out: Vdss; in short: as §4
[29] = system: Plasmodium falciparum; assay: Antiplasmodial activity against drug resistant Plasmodium falciparum TM90C2A by [3H]hypoxanthine incorporation assay; type: functional, organism-based; in short: as §3
[30] = system: Plasmodium falciparum; assay: Antiplasmodial activity against drug resistant Plasmodium falciparum 7G8 by [3H]hypoxanthine incorporation assay; type: functional, organism-based; in short: as §3
[31] = Oral bioavailability in NMRI mouse at 10 mg/kg administered via gavage by UPLC-MS/MS analysis; type: ADME, organism-based; settings: in vivo; in short: as §1
[32] = system: Plasmodium berghei; assay: Antiplasmodial activity against GFP-transfected Plasmodium berghei ANKA infected in NMRI mouse assessed as reduction in parasitemia by measuring effective dose administered once daily oral dose for 4 days; type: functional; settings: 96 h, time 4 day; in short: as §2
[33] = system: Plasmodium berghei; assay: Antiplasmodial activity against Plasmodium berghei ANKA infected in NMRI mouse assessed as reduction in parasitemia at 30 mg/kg, po QD for 4 days; type: functional; set-up: scale not given: the % may be the effect or the level left; settings: time 4 day; in short: as §2
[34] = system: Plasmodium berghei; assay: Antiplasmodial activity against Plasmodium berghei infected in NMRI mouse assessed as reduction in parasitemia at 3 mg/kg, po QD for 4 days; type: functional; set-up: scale not given: the % may be the effect or the level left; settings: time 4 day; in short: as §2
[35] = system: Plasmodium berghei; assay: Antiplasmodial activity against Plasmodium berghei ANKA infected in NMRI mouse assessed as survival days at 10 mg/kg, po QD for 4 days; type: functional; settings: time 4 day
[36] = Intrinsic clearance in CD1 mouse liver microsomes at 0.5 uM in presence of NADPH incubated upto 30 mins by UPLC-MS/MS analysis; type: ADME, Microsome; settings: 0.5 h; in short: as §5
[37] = system: Plasmodium falciparum; assay: Antiplasmodial activity against drug resistant Plasmodium falciparum […] [3H]hypoxanthine incorporation assay; type: functional, organism-based; in short: as §3

Sequence of Voltage-gated inwardly rectifying potassium channel KCNH2 (Q12809 whole entry): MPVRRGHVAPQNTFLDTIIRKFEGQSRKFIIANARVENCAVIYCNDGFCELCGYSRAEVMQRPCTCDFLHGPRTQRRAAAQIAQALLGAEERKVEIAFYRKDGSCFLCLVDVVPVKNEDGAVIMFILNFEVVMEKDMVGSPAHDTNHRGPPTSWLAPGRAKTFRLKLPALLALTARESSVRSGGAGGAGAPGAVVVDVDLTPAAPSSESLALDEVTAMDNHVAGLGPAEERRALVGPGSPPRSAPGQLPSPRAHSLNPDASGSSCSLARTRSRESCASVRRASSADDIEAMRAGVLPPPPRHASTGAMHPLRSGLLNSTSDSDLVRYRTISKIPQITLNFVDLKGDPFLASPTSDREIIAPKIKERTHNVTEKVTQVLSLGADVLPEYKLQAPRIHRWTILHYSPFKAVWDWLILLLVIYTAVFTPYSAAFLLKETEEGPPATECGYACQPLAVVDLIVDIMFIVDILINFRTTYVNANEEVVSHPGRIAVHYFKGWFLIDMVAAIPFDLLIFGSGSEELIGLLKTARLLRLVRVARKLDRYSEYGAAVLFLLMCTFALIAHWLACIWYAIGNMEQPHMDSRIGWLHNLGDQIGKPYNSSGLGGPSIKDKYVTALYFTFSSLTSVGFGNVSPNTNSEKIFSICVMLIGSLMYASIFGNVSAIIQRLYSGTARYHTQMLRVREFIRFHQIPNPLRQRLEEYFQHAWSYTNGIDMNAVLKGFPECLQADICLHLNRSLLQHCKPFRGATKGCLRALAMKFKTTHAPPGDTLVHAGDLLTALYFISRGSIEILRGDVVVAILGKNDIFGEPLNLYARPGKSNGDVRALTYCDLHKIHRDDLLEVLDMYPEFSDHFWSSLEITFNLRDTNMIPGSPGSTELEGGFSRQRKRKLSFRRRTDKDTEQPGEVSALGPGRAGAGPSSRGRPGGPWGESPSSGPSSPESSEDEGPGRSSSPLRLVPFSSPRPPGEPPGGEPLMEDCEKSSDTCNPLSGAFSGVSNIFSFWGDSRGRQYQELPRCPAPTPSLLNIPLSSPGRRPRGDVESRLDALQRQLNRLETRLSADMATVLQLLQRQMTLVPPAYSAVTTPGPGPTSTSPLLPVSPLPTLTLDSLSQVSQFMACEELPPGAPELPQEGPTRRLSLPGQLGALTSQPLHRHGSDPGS

Q: Which EC50 [1] does the source give for `O=C(NCCN1CCCC1)c1cc(NCCC2CCOCC2)nc2ccc(Cl)cc12` here?
A: 31000 nM

Q: And the hepatic extraction ratio [2]?
A: 0.76

Q: And the AUC [3]?
A: 1210 ng·h/mL

Q: And the Activity [4]?
A: 99.9%

Q: What about the Papp at 5 h, 10 µM [5] of the same compound?
A: 4.8 ×10⁻⁶ cm/s

Q: What about the EC50 [6] of the same compound?
A: 0.9 nM

Q: And the EC50 [7]?
A: 6 nM

Q: What about the PPB [8] of the same compound?
A: 77%

Q: And the clearance [9]?
A: 34 mL/min/kg

Q: And the Survival [10]?
A: 10 days

Q: And the half-life [11]?
A: 2.9 h

Q: And the EC50 [12]?
A: 0.8 nM

Q: What about the Activity [13] of the same compound?
A: 90%

Q: What about the Cmax [14] of the same compound?
A: 193 ng/mL

Q: And the EC50 [15]?
A: 0.7 nM

Q: What about the CLH [16] of the same compound?
A: 0.8 mL/min/g

Q: What about the EC50 [17] of the same compound?
A: 1 nM

Q: And the EC50 [18]?
A: 0.6 nM

Q: And the Survival [19]?
A: 6 days

Q: And the CLH [20]?
A: 3 mL/min/g

Q: And the solubility kinetic [21]?
A: 230 µM (≈ 99.1 µg/mL)

Q: And the IC50 [22]?
A: > 11000 nM

Q: What about the Survival [23] of the same compound?
A: 7 days

Q: And the EC50 [24]?
A: 39 nM

Q: And the EC50 [25]?
A: 14 nM

Q: And the CLH [26]?
A: 1 mL/min/g

Q: And the Tmax [27]?
A: 0.5 h

Q: What about the Vd [28] of the same compound?
A: 7.4 L/kg

Q: What about the EC50 [29] of the same compound?
A: 0.5 nM

Q: And the EC50 [30]?
A: 0.7 nM

Q: What about the bioavailability [31] of the same compound?
A: 23%

Q: What about the ED90 [32] of the same compound?
A: 1 mg/kg

Q: And the Activity [33]?
A: 99.9%

Q: What about the Activity [34] of the same compound?
A: 98%

Q: What about the Survival [35] of the same compound?
A: 8 days

Q: What about the CLH [36] of the same compound?
A: 2 mL/min/g

Q: And the EC50 [37]?
A: 0.5 nM
